Laboratory results: ChEMBL document CHEMBL1275592, “AmpN-AmpG operon is essential for expression of L1 and L2 beta-lactamases in Stenotrophomonas maltophilia” (2010)
Converted amounts (≈) assume the structure as drawn.

Experiments:
[1] = biological target: T1, Catechol 2,3-dioxygenase (Stenotrophomonas maltophilia) (UniProt A7LB47); assay: Induction of catechol 2,3-dioxygenase activity in Stenotrophomonas maltophilia KJG harboring ampG with xylE-Gmomega cassette insertion at 20 ug/ml
T1 sequence (whole entry): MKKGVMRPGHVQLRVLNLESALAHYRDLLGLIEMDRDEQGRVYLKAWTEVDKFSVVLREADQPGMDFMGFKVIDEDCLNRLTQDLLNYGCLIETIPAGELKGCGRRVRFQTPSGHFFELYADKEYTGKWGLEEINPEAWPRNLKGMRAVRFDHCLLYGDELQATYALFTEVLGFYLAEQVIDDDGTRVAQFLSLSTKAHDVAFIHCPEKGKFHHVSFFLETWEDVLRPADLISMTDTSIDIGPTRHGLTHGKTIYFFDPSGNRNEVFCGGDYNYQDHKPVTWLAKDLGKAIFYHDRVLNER
How it was run: (§1)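 C23O (xylE product) activity assayed in intact cells, with cefuroxime 20 μg/ml as inducer. Rate calculated with extinction coefficient 44,000 M−1 cm−1. One unit (Uc) converts 1 nmol substrate/min. Specific activity given as Uc/OD450. Plasmids were introduced into S. maltophilia by conjugation and confirmed by colony PCR.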

[2] = test system: Stenotrophomonas maltophilia; assay: Induction of beta lactamase activity in Stenotrophomonas maltophilia KJN2 harboring pRK415 and ampN with xylE-Gmomega cassette insertion at 20 ug/ml
How it was run: (§2)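 Cells were induced with cefuroxime at 20 μg/ml. β-Lactamase activity was measured as nitrocefin hydrolysis at 486 nm, using ε 20,500 M−1 cm−1. Specific activity is nmol nitrocefin hydrolysed/min/mg protein. Protein was measured by dye-binding assay against a BSA standard. Basal and induced activities are both reported.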

[3] = biological target: T1, Catechol 2,3-dioxygenase (Stenotrophomonas maltophilia); assay: Induction of catechol 2,3-dioxygenase activity in ampN deficient Stenotrophomonas maltophilia KJ harboring pRK-G and ampG gene with xylE-Gmomega cassette insertion at 20 ug/ml; how it was run: as §1
[4] = test system: Stenotrophomonas maltophilia; assay: Induction of beta-lactamase activity in Stenotrophomonas maltophilia KJG harboring ampG with xylE-Gmomega cassette insertion at 20 ug/ml; how it was run: as §2
[5] = biological target: T1, Catechol 2,3-dioxygenase (Stenotrophomonas maltophilia); assay: Induction of catechol 2,3-dioxygenase activity in Stenotrophomonas maltophilia KJ harboring pRKF2 plasmid at 20 ug/ml; how it was run: as §1
[6] = biological target: T1, Catechol 2,3-dioxygenase (Stenotrophomonas maltophilia); assay: Induction of catechol 2,3-dioxygenase activity in Stenotrophomonas maltophilia KJN2 harboring ampN with xylE-Gmomega cassette insertion at 20 ug/ml; how it was run: as §1
[7] = biological target: T1, Catechol 2,3-dioxygenase (Stenotrophomonas maltophilia); assay: Induction of catechol 2,3-dioxygenase activity in Stenotrophomonas maltophilia KJ harboring pRKF5 plasmid at 20 ug/ml; how it was run: as §1
[8] = test system: Stenotrophomonas maltophilia; assay: Induction of beta-lactamase activity in Stenotrophomonas maltophilia KJN2 harboring ampN with xylE-Gmomega cassette insertion at 20 ug/ml; how it was run: as §2
[9] = test system: Stenotrophomonas maltophilia; assay: Induction of beta-lactamase activity in ampN deficient Stenotrophomonas maltophilia KJ harboring ampG gene with xylE-Gmomega cassette insertion at 20 ug/ml; how it was run: as §2
[10] = test system: Stenotrophomonas maltophilia; assay: Antimicrobial activity against Stenotrophomonas maltophilia KJG harboring ampG with xylE-Gmomega cassette insertion by agar dilution method; format: functional
How it was run: (§3)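 MICs were determined in triplicate by standard 2-fold serial agar dilution, following CLSI guidelines.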

[11] = test system: Stenotrophomonas maltophilia; assay: Antimicrobial activity against Stenotrophomonas maltophilia KJN2 harboring ampN with xylE-Gmomega cassette insertion by agar dilution method; format: functional; how it was run: as §3
[12] = biological target: T1, Catechol 2,3-dioxygenase (Stenotrophomonas maltophilia); assay: Induction of catechol 2,3-dioxygenase activity in Stenotrophomonas maltophilia KJ harboring pRKF3 plasmid at 20 ug/ml; how it was run: as §1
[13] = test system: Stenotrophomonas maltophilia; assay: Antimicrobial activity against Stenotrophomonas maltophilia KJN2 harboring pRK-G plasmid and ampN with xylE-Gmomega cassette insertion by agar dilution method; format: functional; how it was run: as §3
[14] = test system: Stenotrophomonas maltophilia; assay: Antimicrobial activity against Stenotrophomonas maltophilia KJN1 harboring ampN with xylE-Gmomega cassette insertion by agar dilution method; format: functional; how it was run: as §3
[15] = test system: Stenotrophomonas maltophilia; assay: Antimicrobial activity against Stenotrophomonas maltophilia KJN2 harboring pRK-EcG plasmid and ampN with xylE-Gmomega cassette insertion by agar dilution method; format: functional; how it was run: as §3
[16] = test system: Stenotrophomonas maltophilia; assay: Induction of beta-lactamase activity in ampN deficient Stenotrophomonas maltophilia KJ at 20 ug/ml; how it was run: as §2
[17] = test system: Stenotrophomonas maltophilia; assay: Antimicrobial activity against Stenotrophomonas maltophilia KJN2 harboring pRK415 plasmid and ampN with xylE-Gmomega cassette insertion by agar dilution method; format: functional; how it was run: as §3
[18] = biological target: T1, Catechol 2,3-dioxygenase (Stenotrophomonas maltophilia); assay: Induction of catechol 2,3-dioxygenase activity in ampN deficient Stenotrophomonas maltophilia KJ harboring ampG gene with xylE-Gmomega cassette insertion at 20 ug/ml; how it was run: as §1
[19] = test system: Stenotrophomonas maltophilia; assay: Antimicrobial activity against ampN deficient Stenotrophomonas maltophilia KJ by agar dilution method; format: functional; how it was run: as §3
[20] = biological target: T1, Catechol 2,3-dioxygenase (Stenotrophomonas maltophilia); assay: Induction of catechol 2,3-dioxygenase activity in Stenotrophomonas maltophilia KJ harboring pRKF4 plasmid at 20 ug/ml; how it was run: as §1
[21] = test system: Stenotrophomonas maltophilia; assay: Induction of beta lactamase activity in Stenotrophomonas maltophilia KJN2 harboring pRK-NG and ampN with xylE-Gmomega cassette insertion at 20 ug/ml; how it was run: as §2
[22] = biological target: T1, Catechol 2,3-dioxygenase (Stenotrophomonas maltophilia); assay: Induction of catechol 2,3-dioxygenase activity in ampN deficient Stenotrophomonas maltophilia KJ harboring pRK-N and ampG gene with xylE-Gmomega cassette insertion at 20 ug/ml; how it was run: as §1
[23] = biological target: T1, Catechol 2,3-dioxygenase (Stenotrophomonas maltophilia); assay: Induction of catechol 2,3-dioxygenase activity in Stenotrophomonas maltophilia KJ harboring pRK415 plasmid at 20 ug/ml; how it was run: as §1
[24] = biological target: T1, Catechol 2,3-dioxygenase (Stenotrophomonas maltophilia); assay: Induction of catechol 2,3-dioxygenase activity in Stenotrophomonas maltophilia KJ harboring pRKF1 plasmid at 20 ug/ml; how it was run: as §1
[25] = test system: Stenotrophomonas maltophilia; assay: Induction of beta lactamase activity in Stenotrophomonas maltophilia KJN2 harboring pRK-G and ampN with xylE-Gmomega cassette insertion at 20 ug/ml; how it was run: as §2
[26] = test system: Stenotrophomonas maltophilia; assay: Induction of beta-lactamase activity in Stenotrophomonas maltophilia KJN1 harboring ampN with xylE-Gmomega cassette insertion at 20 ug/ml; how it was run: as §2
[27] = test system: Stenotrophomonas maltophilia; assay: Induction of beta lactamase activity in Stenotrophomonas maltophilia KJN2 harboring pRK-EcG and ampN with xylE-Gmomega cassette insertion at 20 ug/ml; how it was run: as §2
[28] = biological target: T1, Catechol 2,3-dioxygenase (Stenotrophomonas maltophilia); assay: Induction of catechol 2,3-dioxygenase activity in Stenotrophomonas maltophilia KJN1 harboring ampN with xylE-Gmomega cassette insertion at 20 ug/ml; how it was run: as §1
[29] = test system: Stenotrophomonas maltophilia; assay: Antimicrobial activity against ampN deficient Stenotrophomonas maltophilia KJ harboring ampG with xylE-Gmomega cassette insertion by agar dilution method; format: functional; how it was run: as §3
[30] = test system: Stenotrophomonas maltophilia; assay: Antimicrobial activity against Stenotrophomonas maltophilia KJ by agar dilution method; format: functional; how it was run: as §3
[31] = test system: Stenotrophomonas maltophilia; assay: Induction of beta-lactamase activity in Stenotrophomonas maltophilia KJ at 20 ug/ml
How it was run: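 Cefuroxime 20 μg/ml added as inducer. β-lactamase activity read by nitrocefin hydrolysis at 486 nm (ε 20,500 M−1 cm−1). Specific activity given as nmol nitrocefin hydrolyzed/min/mg protein. Protein measured by Bio-Rad assay against a BSA standard. L1 versus L2 split by the modified nitrocefin-EDTA method.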

[32] = biological target: T1, Catechol 2,3-dioxygenase (Stenotrophomonas maltophilia); assay: Induction of catechol 2,3-dioxygenase activity in Stenotrophomonas maltophilia KJ harboring pRKF6 plasmid at 20 ug/ml; how it was run: as §1
[33] = biological target: T1, Catechol 2,3-dioxygenase (Stenotrophomonas maltophilia); assay: Induction of catechol 2,3-dioxygenase activity in ampN deficient Stenotrophomonas maltophilia KJ harboring pRK415 and ampG gene with xylE-Gmomega cassette insertion at 20 ug/ml; how it was run: as §1
[34] = test system: Stenotrophomonas maltophilia; assay: Induction of beta-lactamase activity in Stenotrophomonas maltophilia KJ harboring pRK-NG plasmid at 20 ug/ml; how it was run: as §2
[35] = test system: Stenotrophomonas maltophilia; assay: Antimicrobial activity against Stenotrophomonas maltophilia KJN2 harboring pRK-NG plasmid and ampN with xylE-Gmomega cassette insertion by agar dilution method; format: functional; how it was run: as §3
[36] = test system: Stenotrophomonas maltophilia; assay: Induction of beta-lactamase activity in Stenotrophomonas maltophilia KJ harboring pRK415 plasmid at 20 ug/ml; how it was run: as §2
[37] = biological target: T1, Catechol 2,3-dioxygenase (Stenotrophomonas maltophilia); assay: Induction of catechol 2,3-dioxygenase activity in ampN deficient Stenotrophomonas maltophilia KJ harboring pRK-NG and ampG gene with xylE-Gmomega cassette insertion at 20 ug/ml; how it was run: as §1
[38] = test system: Stenotrophomonas maltophilia; assay: Antimicrobial activity against ampN deficient Stenotrophomonas maltophilia KJ by Etest; format: functional
How it was run: (§4)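 Imipenem and meropenem MICs were read from Etest strips, following the manufacturer's instructions.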

[39] = test system: Stenotrophomonas maltophilia; assay: Antimicrobial activity against Stenotrophomonas maltophilia KJN2 harboring ampN with xylE-Gmomega cassette insertion by Etest; format: functional; how it was run: as §4
[40] = test system: Stenotrophomonas maltophilia; assay: Antimicrobial activity against Stenotrophomonas maltophilia KJN2 harboring pRK415 plasmid and ampN with xylE-Gmomega cassette insertion by Etest; format: functional; how it was run: as §4
[41] = test system: Stenotrophomonas maltophilia; assay: Antimicrobial activity against Stenotrophomonas maltophilia KJG harboring ampG with xylE-Gmomega cassette insertion by Etest; format: functional; how it was run: as §4
[42] = test system: Stenotrophomonas maltophilia; assay: Antimicrobial activity against Stenotrophomonas maltophilia KJN2 harboring pRK-EcG plasmid and ampN with xylE-Gmomega cassette insertion by Etest; format: functional; how it was run: as §4
[43] = test system: Stenotrophomonas maltophilia; assay: Antimicrobial activity against ampN deficient Stenotrophomonas maltophilia KJ harboring ampG with xylE-Gmomega cassette insertion by Etest; format: functional; how it was run: as §4
[44] = test system: Stenotrophomonas maltophilia; assay: Antimicrobial activity against Stenotrophomonas maltophilia KJN2 harboring pRK-NG plasmid and ampN with xylE-Gmomega cassette insertion by Etest; format: functional; how it was run: as §4
[45] = test system: Stenotrophomonas maltophilia; assay: Antimicrobial activity against Stenotrophomonas maltophilia KJ by Etest; format: functional; how it was run: as §4
[46] = test system: Stenotrophomonas maltophilia; assay: Antimicrobial activity against Stenotrophomonas maltophilia KJN2 harboring pRK-G plasmid and ampN with xylE-Gmomega cassette insertion by Etest; format: functional; how it was run: as §4
[47] = test system: Stenotrophomonas maltophilia; assay: Antimicrobial activity against Stenotrophomonas maltophilia KJN1 harboring ampN with xylE-Gmomega cassette insertion by Etest; format: functional; how it was run: as §4

## CO/N=C(\C(=O)N[C@@H]1C(=O)N2C(C(=O)O)=C(COC(N)=O)CS[C@H]12)c1ccco1 [CEFUROXIME]
[1]
  Activity (nmol/min/OD450): 41
[2]
  Activity: 18 U/mg
[3]
  Activity (nmol/min/OD450): 4
[4]
  Activity: 6 U/mg
[5]
  Activity (nmol/min/OD450): 50
[6]
  Activity (nmol/min/OD450): 39
[7]
  Activity (nmol/min/OD450): 6
[8]
  Activity: 5 U/mg
[9]
  Activity: 3 U/mg
[10]
  MIC: 32 mg/L (≈ 75.4 µM)
[11]
  MIC: 32 mg/L (≈ 75.4 µM)
[12]
  Activity (nmol/min/OD450): 6
[13]
  MIC: 64 mg/L (≈ 151 µM)
[14]
  MIC: 32 mg/L (≈ 75.4 µM)
[15]
  MIC: > 1020 mg/L
[16]
  Activity: 6 U/mg
[17]
  MIC: 32 mg/L (≈ 75.4 µM)
[18]
  Activity (nmol/min/OD450): 4
[19]
  MIC: 32 mg/L (≈ 75.4 µM)
[20]
  Activity (nmol/min/OD450): 45
[21]
  Activity: 1450 U/mg
[22]
  Activity (nmol/min/OD450): 5
[23]
  Activity (nmol/min/OD450): 0
[24]
  Activity (nmol/min/OD450): 6
[25]
  Activity: 12 U/mg
[26]
  Activity: 5 U/mg
[27]
  Activity: 882 U/mg
[28]
  Activity (nmol/min/OD450): 4
[29]
  MIC: 32 mg/L (≈ 75.4 µM)
[30]
  MIC: > 1020 mg/L
[31]
  Activity: 1520 U/mg
[32]
  Activity (nmol/min/OD450): 8
[33]
  Activity (nmol/min/OD450): 5
[34]
  Activity: 1620 U/mg
[35]
  MIC: > 1020 mg/L
[36]
  Activity: 1740 U/mg
[37]
  Activity (nmol/min/OD450): 5

## C[C@@H](O)[C@H]1C(=O)N2C(C(=O)O)=C(SCCNC=N)C[C@H]12 [IMIPENEM ANHYDROUS]
[38]
  MIC: 4 mg/L (≈ 13.4 µM)
[39]
  MIC: 2 mg/L (≈ 6.68 µM)
[40]
  MIC: 1.5 mg/L (≈ 5.01 µM)
[41]
  MIC: 2 mg/L (≈ 6.68 µM)
[42]
  MIC: > 32 mg/L
[43]
  MIC: 2 mg/L (≈ 6.68 µM)
[44]
  MIC: > 32 mg/L
[45]
  MIC: > 32 mg/L
[46]
  MIC: 3 mg/L (≈ 10 µM)
[47]
  MIC: 4 mg/L (≈ 13.4 µM)
